Drawing on ChEMBL document CHEMBL1141302, “Anti-Helicobacter pylori and thrombin inhibitory components from Chinese dragon's blood, Dracaena cochinchinensis” (J Nat Prod, 2007), this text covers IC50 and MIC for 24 compounds.

The target in experiment [1] is Prothrombin (Homo sapiens, UniProt P00734). Put plainly: Inhibition of human thrombin.
The test system of experiment [2] is Helicobacter pylori. Put plainly: Antibacterial activity against Helicobacter pylori ATCC 43504 by agar dilution method. In kind it is functional. An outline of the steps:
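Mueller-Hinton agar plates with 7% lysed sheep blood and 2-fold serial dilutions of compound; spots of 5 µL bacterial suspension (10^7 cfu/mL) by multipoint inoculator; 37°C for 3 days, microaerobic (5% O2, 10% CO2, 85% N2, 98% humidity). MIC read as lowest inhibitory concentration; drug-free and DMSO-dilution plates as negative controls.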

Experiment [3] deals with Dipeptidyl peptidase 4 (Homo sapiens, UniProt P27487). Put plainly: Inhibition of human recombinant DPP4. In outline: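 Recombinant human DPP-IV, expressed and purified in-house, at 0.01 nM in 100 mM Hepes pH 7.5 with 10 µM Ala-Pro-AMC substrate and 2% DMSO.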

Each structure is given as a SMILES string. Converted amounts (≈) assume the structure as drawn. Where only a bound is given, the exact number is not on record here.

Dipeptidyl peptidase 4, sequence (P27487 whole entry): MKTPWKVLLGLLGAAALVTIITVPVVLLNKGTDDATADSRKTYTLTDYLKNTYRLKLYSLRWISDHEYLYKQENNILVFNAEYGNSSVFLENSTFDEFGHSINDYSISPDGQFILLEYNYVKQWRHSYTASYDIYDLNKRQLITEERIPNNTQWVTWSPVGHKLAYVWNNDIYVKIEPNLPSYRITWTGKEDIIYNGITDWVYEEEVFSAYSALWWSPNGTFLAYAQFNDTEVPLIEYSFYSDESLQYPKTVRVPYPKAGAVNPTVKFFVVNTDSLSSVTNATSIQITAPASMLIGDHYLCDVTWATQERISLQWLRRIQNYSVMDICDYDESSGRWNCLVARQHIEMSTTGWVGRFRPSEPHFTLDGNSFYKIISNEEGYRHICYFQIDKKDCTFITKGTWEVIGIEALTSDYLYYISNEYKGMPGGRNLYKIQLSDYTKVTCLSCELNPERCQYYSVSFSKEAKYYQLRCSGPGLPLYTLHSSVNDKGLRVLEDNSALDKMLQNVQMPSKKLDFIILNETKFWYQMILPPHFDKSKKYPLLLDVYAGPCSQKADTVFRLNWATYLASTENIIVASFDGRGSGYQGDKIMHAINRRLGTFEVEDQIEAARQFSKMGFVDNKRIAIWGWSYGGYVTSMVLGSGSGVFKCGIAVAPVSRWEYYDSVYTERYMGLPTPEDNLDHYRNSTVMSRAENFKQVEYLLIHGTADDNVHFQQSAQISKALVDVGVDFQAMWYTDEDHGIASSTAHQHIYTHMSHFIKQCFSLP

Regarding `COc1cc(O)c(C(CCc2ccc(O)cc2OC)c2ccc(O)cc2)cc1CCC(=O)c1ccc(O)cc1` (stereo not given), the IC50 in experiment [1] was 26.3 µM; in experiment [3] it was more than 36.9 µM. Further, the lowest concentration to inhibit growth in experiment [2] (MIC) was 60.6 µM (≈ 32 µg/mL). In the case of `Cc1c(O)ccc2c1O[C@H](c1ccc(O)cc1)CC2`, the lowest concentration to inhibit growth in experiment [2] (MIC) was 31.3 µM (≈ 8.02 µg/mL).

Compound `COc1cc(O)c2c(c1C)O[C@H](c1ccc(O)cc1)CC2` displayed an MIC in experiment [2] of 55.9 µM (≈ 16 µg/mL). As to `COc1ccc([C@@H]2CCc3ccc(O)cc3O2)cc1`, the MIC in experiment [2] was determined as 250 µM (≈ 64.1 µg/mL). On the same count and under the same terms, to `O=C(CCc1ccc(O)cc1O)c1ccc(O)cc1` belongs 248 µM (≈ 64.1 µg/mL). Compound `COc1cc(O)ccc1C(=O)/C=C/c1ccc(O)cc1` displayed an MIC in experiment [2] of 118 µM (≈ 32 µg/mL).

`COc1cc(O)ccc1CCC(=O)c1ccc(O)cc1` displayed an MIC in experiment [2] of 235 µM (≈ 64.1 µg/mL). The same measure, in the same setting: to `COc1ccc(CCC(=O)c2ccc(O)cc2)c(OC)c1` belongs 224 µM (≈ 64.1 µg/mL). Take `COc1cc(O)ccc1CCC(c1ccc(O)cc1)c1cc2c(c(C)c1O)O[C@@H](c1ccc(O)cc1)CC2` (stereo not given in full): the IC50 was 21.5 µM in experiment [1] and more than 39.1 µM in experiment [3]. The minimum inhibitory concentration (MIC) in experiment [2] stood at 62.5 µM (≈ 32 µg/mL). As for `COc1ccc2c(c1C)O[C@@H](c1ccc(O)cc1)CC2`, in experiment [2], 59.3 µM (≈ 16 µg/mL) was the least that counted as inhibitory (MIC). Compound `COc1c(O)ccc2c1OCC(Cc1ccc(O)cc1)C2` (stereo not given) had an MIC in experiment [2] of 55.9 µM (≈ 16 µg/mL). `COc1cc(O)cc(O)c1CCC(=O)c1ccc(O)cc1` yielded an MIC in experiment [2] of 111 µM (≈ 32 µg/mL). Turning to `COc1cc(O)cc(OC)c1CCC(=O)c1ccc(O)cc1`, the MIC in experiment [2] was 212 µM (≈ 64.1 µg/mL). The same measure, in the same setting: to `CC1(C)S[C@@H]2[C@H](NC(=O)[C@H](N)c3ccc(O)cc3)C(=O)N2[C@H]1C(=O)O` [AMOXICILLIN] belongs 0.08 µM (≈ 0.0292 µg/mL). Regarding `COc1ccc(C(CCc2ccc(O)cc2OC)c2c(OC)cc(/C=C/c3ccc(O)cc3)cc2OC)cc1` (stereo not given) [COCHINCHINENENE A], the figures for the IC50 in experiment [1] and in experiment [3] were more than 9.5 µM and more than 36.9 µM, respectively. In experiment [2], this compound registered an MIC of 60.8 µM (≈ 32 µg/mL). Turning to `COc1ccc(C(CCc2ccc(O)cc2OC)c2c(O)cc(OC)cc2/C=C/c2ccc(O)cc2)cc1` (stereo not given) [COCHINCHINENENE B], the results for the IC50 in experiment [1] and in experiment [3] were 17.8 µM and more than 39.1 µM, respectively. In experiment [2], this compound registered an MIC of 62.5 µM (≈ 32 µg/mL). Taken in the same sequence, the figures for `COc1cc(O)ccc1CCC(c1ccc(O)cc1)c1c(/C=C/c2ccc(O)cc2)cc(O)cc1OC` (stereo not given) [COCHINCHINENENE C] were 26.7 µM, more than 40.2 µM and 64.3 µM (≈ 32.1 µg/mL). On to `COc1cc(O)ccc1CCC(c1ccc(O)cc1)c1c(O)cc(O)cc1/C=C/c1ccc(O)cc1` (stereo not given) [COCHINCHINENENE D], for which the IC50 in experiment [1] and in experiment [3] was more than 41.3 µM throughout. Further, in experiment [2], the lowest concentration to inhibit growth (MIC) was 66.1 µM (≈ 32 µg/mL).

Take `COc1cc(OC)c(C(CCc2ccc(O)cc2OC)c2ccc(O)cc2)cc1CCC(=O)c1ccc(O)cc1` (stereo not given) [COCHINCHINENIN B]: the IC50 was 12.3 µM in experiment [1] and more than 36.9 µM in experiment [3]. Also, the lowest concentration to inhibit growth in experiment [2] (MIC) was 29.5 µM (≈ 16 µg/mL).

In the case of `COc1ccc(C(CCc2ccc(O)cc2OC)c2cc(CCC(=O)c3ccc(O)cc3)c(OC)cc2O)cc1` (stereo not given) [COCHINCHINENIN C], the IC50 in experiment [1] was more than 9.2 µM; in experiment [3], more than 36.9 µM. Besides, the minimal inhibitory concentration (MIC) in experiment [2] was found to be 29.5 µM (≈ 16 µg/mL).

In turn, `COC1=CC(=O)C=C(OC)C1(O)CCC(=O)c1ccc(O)cc1` [COCHINCHINENONE] came in with an MIC in experiment [2] of 201 µM (≈ 64.1 µg/mL).

Consider `Cc1ncc([N+](=O)[O-])n1CCO` [METRONIDAZOLE], for which the MIC in experiment [2] is 748 µM (≈ 128 µg/mL). On to `COc1ccc(/C=C/c2cc(O)cc(O)c2)cc1` [RESVERATROL 4'-METHYL ETHER], for which, in experiment [2], 264 µM (≈ 64.1 µg/mL) was the least that counted as inhibitory (MIC).

`Oc1ccc(/C=C/c2cc(O)cc(O)c2)cc1` [RESVERATROL] returned an MIC in experiment [2] of 281 µM (≈ 64.1 µg/mL).

As usually defined, the IC50 is the concentration needed to halve the response being measured. By MIC is commonly meant the lowest concentration found to suppress growth.
